Results reported in ChEMBL document CHEMBL4765317, “Novel bacterial topoisomerase inhibitors derived from isomannide” (Eur J Med Chem, 2020).
≈ marks a conversion by molar mass, not a printed value.

Columns and labels:
Staphylococcus aureus [1] = experiment: Antibacterial activity against Staphylococcus aureus ATCC 29213 assessed as reduction in bacterial growth by CLSI based broth microdilution method; type: functional
Staphylococcus aureus [2] = experiment: Antibacterial activity against Staphylococcus aureus USA300 assessed as reduction in bacterial growth by CLSI based broth microdilution method; type: functional
Staphylococcus aureus [3] = experiment: Antibacterial activity against cystic fibrosis patient isolate Staphylococcus aureus assessed as reduction in bacterial growth by CLSI based broth microdilution method; type: functional
[4] = biological target: Voltage-gated inwardly rectifying potassium channel KCNH2 (Homo sapiens, UniProt Q12809); experiment: Inhibition of human ERG
Voltage-gated inwardly rectifying potassium channel KCNH2, sequence (Q12809 whole entry): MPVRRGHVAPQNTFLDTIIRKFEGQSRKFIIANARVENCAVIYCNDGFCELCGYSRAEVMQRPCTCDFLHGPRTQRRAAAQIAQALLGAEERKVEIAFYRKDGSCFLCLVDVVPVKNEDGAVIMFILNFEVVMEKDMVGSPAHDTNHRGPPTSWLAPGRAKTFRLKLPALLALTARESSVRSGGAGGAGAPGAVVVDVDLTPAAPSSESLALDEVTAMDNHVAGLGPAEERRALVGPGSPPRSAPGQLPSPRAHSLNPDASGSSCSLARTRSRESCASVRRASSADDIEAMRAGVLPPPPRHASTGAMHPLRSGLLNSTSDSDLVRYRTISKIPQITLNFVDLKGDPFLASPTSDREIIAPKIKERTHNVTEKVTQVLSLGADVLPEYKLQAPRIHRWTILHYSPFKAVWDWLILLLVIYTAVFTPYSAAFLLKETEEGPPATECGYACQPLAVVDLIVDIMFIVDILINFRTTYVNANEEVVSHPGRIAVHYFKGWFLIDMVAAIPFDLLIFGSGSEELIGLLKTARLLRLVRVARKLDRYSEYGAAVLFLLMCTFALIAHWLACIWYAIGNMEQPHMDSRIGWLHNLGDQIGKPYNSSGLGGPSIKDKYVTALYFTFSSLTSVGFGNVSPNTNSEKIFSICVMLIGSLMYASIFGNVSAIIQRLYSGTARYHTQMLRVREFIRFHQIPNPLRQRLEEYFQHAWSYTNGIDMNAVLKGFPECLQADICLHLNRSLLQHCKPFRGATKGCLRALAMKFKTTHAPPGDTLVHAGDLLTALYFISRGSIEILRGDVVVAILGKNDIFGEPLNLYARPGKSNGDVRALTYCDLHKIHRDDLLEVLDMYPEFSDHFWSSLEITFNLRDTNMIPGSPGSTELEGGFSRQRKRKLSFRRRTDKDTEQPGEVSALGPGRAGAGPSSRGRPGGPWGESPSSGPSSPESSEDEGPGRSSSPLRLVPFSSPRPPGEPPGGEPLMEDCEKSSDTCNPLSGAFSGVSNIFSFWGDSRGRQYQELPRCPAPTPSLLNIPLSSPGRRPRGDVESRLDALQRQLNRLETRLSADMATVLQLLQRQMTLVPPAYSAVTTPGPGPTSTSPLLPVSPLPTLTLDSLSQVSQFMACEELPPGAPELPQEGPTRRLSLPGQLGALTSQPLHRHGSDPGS

Staphylococcus aureus [5] = experiment: Antibacterial activity against methicillin-resistant Staphylococcus aureus DRL-3161 assessed as reduction in bacterial growth by CLSI based broth microdilution method; type: functional
Staphylococcus aureus [6] = experiment: Selectivity index, fold shift in MIC between parent and mutant; type: functional
Outline: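 MICs by CLSI broth microdilution in µg/mL against multidrug-resistant MRSA isolate 3527 (formerly 1095) and its isogenic NBTI-resistant daughter strain carrying a gyrase D83N substitution. Value is the fold shift in MIC between parent and mutant.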

Enterococcus faecium [7] = experiment: Antibacterial activity against Vancomycin-resistant Enterococcus faecium LSI-3340 assessed as reduction in bacterial growth by CLSI based broth microdilution method; type: functional
Enterococcus faecalis = experiment: Antibacterial activity against Enterococcus faecalis ATCC 29212 assessed as reduction in bacterial growth by CLSI based broth microdilution method; type: functional
Staphylococcus aureus [8] = experiment: Antibacterial activity against Staphylococcus aureus harboring DNA gyrase D83N mutant assessed as reduction in bacterial growth by CLSI based broth microdilution method; type: functional
Outline: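 MIC against an isogenic NBTI-resistant daughter strain carrying a D83N substitution in DNA gyrase, originally selected under NBTI pressure from multidrug-resistant MRSA isolate 3527. CLSI broth microdilution was used, with values in µg/mL.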

Streptococcus pneumoniae [9] = experiment: Antibacterial activity against penicillin-resistant Streptococcus pneumoniae LSI-4246 assessed as reduction in bacterial growth by CLSI based broth microdilution method; type: functional
Streptococcus pneumoniae [10] = experiment: Antibacterial activity against penicillin-susceptible Streptococcus pneumoniae LSI-4234 assessed as reduction in bacterial growth by CLSI based broth microdilution method; type: functional
Staphylococcus aureus [11] = experiment: Selectivity index, ratio of IC50 for inhibition of Staphylococcus aureus topoisomerase IV to IC50 for inhibition of Staphylococcus aureus DNA gyrase
Outline: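 Ratio of S. aureus TopoIV IC50 to S. aureus DNA gyrase IC50, both from gel-based assays. TopoIV read-out was inhibition of decatenation; gyrase read-out was inhibition of supercoiling.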

Staphylococcus aureus [12] = experiment: Antibacterial activity against Staphylococcus aureus 3527 assessed as reduction in bacterial growth by CLSI based broth microdilution method; type: functional
Outline: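 Host is a multidrug-resistant MRSA clinical isolate (formerly 1095), the parent of an isogenic D83N gyrase mutant. MIC was read by CLSI broth microdilution and reported in µg/mL.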

[13] = Inhibition of Staphylococcus aureus DNA gyrase using relaxed pBR322 DNA as substrate incubated for 30 mins by agarose gel electrophoresis method
Streptococcus pyogenes = experiment: Antibacterial activity against Streptococcus pyogenes LSI-1235 assessed as reduction in bacterial growth by CLSI based broth microdilution method; type: functional
Enterococcus faecium [14] = experiment: Antibacterial activity against Vancomycin-susceptible Enterococcus faecium DRL-4193 assessed as reduction in bacterial growth by CLSI based broth microdilution method; type: functional
[15] = Inhibition of Staphylococcus aureus topoisomerase IV using kDNA as substrate incubated for 30 mins by gel electrophoresis analysis

SMILES | MIC (Staphylococcus aureus [1]) [µg/mL] | MIC (Staphylococcus aureus [2]) [µg/mL] | MIC (Staphylococcus aureus [3]) [µg/mL] | IC50 [4] [µM] | Ratio (Staphylococcus aureus [6]) | MIC (Staphylococcus aureus [8]) [µg/mL] | MIC (Staphylococcus aureus [12]) [µg/mL] | IC50 [13] [nM] | IC50 ([15]; read-out: IC50) [nM] | further results
COc1ccc2nccc(CC[C@@]3(O)CO[C@@H]4[C@@H](NCc5ccccc5)CO[C@@H]43)c2c1 | > 8 | > 8 | > 8 |  |  |  |  |  |  | 
COc1ccc2ncc(F)c(CC[C@]3(O)CC[C@H](NCc4ccc(Cl)c(Cl)c4)CC3)c2n1 |  |  |  | 3.8 |  |  |  |  |  | 
COc1ccc2ncc(F)c(CC[C@H]3OC[C@H](NCc4ccc5c(c4)OCCO5)CO3)c2n1 | < 0.25 | 0.125 (≈ 0.274 µM) | 0.25 (≈ 0.549 µM) | 8 | > 16 | 4 (≈ 8.78 µM) | ≤ 0.25 | 30 | 1000 | MIC (Staphylococcus aureus [5]): ≤ 0.06 µg/mL; MIC (Enterococcus faecium [7]): 0.12 µg/mL (≈ 0.263 µM); MIC (Enterococcus faecalis): 0.5 µg/mL (≈ 1.1 µM); MIC (Streptococcus pneumoniae [9]): ≤ 0.06 µg/mL; MIC (Streptococcus pneumoniae [10]): 0.25 µg/mL (≈ 0.549 µM); Ratio IC50 (Staphylococcus aureus [11]): 33; MIC (Streptococcus pyogenes): ≤ 0.06 µg/mL; MIC (Enterococcus faecium [14]): 0.12 µg/mL (≈ 0.263 µM)
COc1ccc2ncc(F)c(CC[C@H]3OC[C@H](NCc4ccc(Cl)c(Cl)c4)CO3)c2n1 |  |  |  | 7.9 |  |  |  |  |  | 
COc1ccc2nccc(CC[C@@]3(O)CO[C@@H]4[C@@H](NCc5ccc6c(c5)OCCO6)CO[C@@H]43)c2c1 | 16 (≈ 33.4 µM) | 16 (≈ 33.4 µM) | 16 (≈ 33.4 µM) |  |  |  |  |  |  | 
COc1ccc2ncc(F)c(CC[C@]3(O)CC[C@H](NCc4ccc5c(c4)OCCO5)CC3)c2n1 |  |  |  | 2.3 |  |  |  |  |  | 
COc1ccc2ncc(F)c(CC[C@@]3(O)CO[C@@H]4[C@@H](NCc5ccc6c(n5)NC(=O)CO6)CO[C@@H]43)c2n1 | 2 (≈ 3.91 µM) | 1 (≈ 1.95 µM) | 2 (≈ 3.91 µM) | 12 | 8 | 8 (≈ 15.6 µM) | 1 (≈ 1.95 µM) | 540 |  | IC50 [15]: Not Active
COc1ccc2ncc(F)c(CC[C@H]3OC[C@H](NCc4cc5c(cn4)OCCO5)CO3)c2n1 |  |  |  | 15 |  |  |  |  |  | 
COc1ccc2ncc(F)c(CC[C@@]3(O)CO[C@@H]4[C@@H](NCc5ccc6c(c5)OCCO6)CO[C@@H]43)c2n1 | 0.5 (≈ 1 µM) | 1 (≈ 2.01 µM) | 1 (≈ 2.01 µM) | 20 | 4 | 4 (≈ 8.04 µM) | 1 (≈ 2.01 µM) | 200 | 2600 | Ratio IC50 (Staphylococcus aureus [11]): 13
COc1ccc2ncc(F)c(CC[C@@]3(O)CO[C@@H]4[C@@H](NCc5ccc(Cl)c(Cl)c5)CO[C@@H]43)c2n1 | ≤ 0.25 | 0.5 (≈ 0.984 µM) | 0.5 (≈ 0.984 µM) |  |  | 4 (≈ 7.87 µM) | 0.25 (≈ 0.492 µM) | 200 | 2900 | 
COc1ccc2ncc(F)c(CC[C@@]3(O)CO[C@@H]4[C@@H](NCc5ccc(C)cc5)CO[C@@H]43)c2n1 | 1 (≈ 2.21 µM) | 2 (≈ 4.41 µM) | 2 (≈ 4.41 µM) |  | 8 | 16 (≈ 35.3 µM) | 2 (≈ 4.41 µM) | 180 | 7500 | Ratio IC50 (Staphylococcus aureus [11]): 42
COc1ccc2ncc(F)c(CC[C@]3(O)CC[C@@H](NCc4ccc5c(c4)OCCO5)CC3)c2n1 |  |  |  | 2.2 |  |  |  |  |  | 
COc1ccc2nccc(CC[C@@]3(O)CO[C@@H]4[C@@H](NCc5ccc(C)cc5)CO[C@@H]43)c2c1 | > 8 | > 8 | > 8 |  |  |  |  |  |  | 
